Results from different studies.
CDK1: Cyclin-dependent kinase 1 (CDK1, Homo sapiens, UniProt P06493)
CDK1 with cyclin A: Cyclin-dependent kinase 1, with cyclin A (CDK1, Homo sapiens, UniProt P06493)
CDK1 with cyclin B: Cyclin-dependent kinase 1, with cyclin B (CDK1, Homo sapiens, UniProt P06493)

`COc1cccc2c(NCc3ccccc3)nc(-n3c(N)nc4ccccc43)nc12` has an inhibition of -2.6% (CDK1; target engagement in cells, inhibitor, chemoproteomics; 20 mM).
`O=C1NC(=O)c2c1c1c3ccccc3[nH]c1n1cncc21` has a remaining signal of 94.8% (CDK1 with cyclin A; cell-free assay; 0.5 µM).
The inhibition of `CCCCNc1ncc2c(-c3ccc(F)cc3)nn(C[C@H]3CC[C@H](N)CC3)c2n1` is reported as 4.2% (CDK1; target engagement in cells, inhibitor, chemoproteomics; 20 mM).
For `COc1cc(Cl)c(C(=O)N[C@@H](CN[C@H]2CC[C@@H](N)CC2)Cc2ccc(C#N)cc2)cc1-c1ccc(CN[C@H](C)c2ccc(C)cc2)o1`, the remaining activity was 95% (CDK1 with cyclin B; enzyme activity, inhibitor; 1 µM).
For `Cc1ccc(Nc2nccc(N(C)c3ccc4c(C)n(C)nc4c3)n2)cc1S(N)(=O)=O`, the inhibition was 29% (CDK1 with cyclin B; enzyme activity, inhibitor; 10 µM).
With `O=C1Nc2ccc(Cl)cc2C1=Cc1cc(Cl)c(O)c(Cl)c1` the remaining signal was 96.3% (CDK1 with cyclin B; cell-free assay; 0.5 µM).
The remaining activity of `CC(C)(C)c1nc2c(s1)c1nc(N)ncc1c1ccc(NS(=O)(=O)c3c(F)cccc3F)c(F)c12` is reported as 89% (Cyclin-dependent kinase 1, with cyclin B1 (CDK1, Homo sapiens, UniProt P06493); enzyme activity, inhibitor, radiometric; 1 µM).
For `CSc1nc(C)c(-c2ccnc(Nc3ccc(N4CCOCC4)cc3)c2)[nH]1`, the inhibition was 62% (CDK1; enzyme activity, inhibitor; 10 µM).
For `CNCc1ccc(-c2cc(-c3nc(-c4ccc(S(=O)(=O)C(C)C)cc4)cnc3N)on2)cc1`, the inhibition was 6% (CDK1 with cyclin B; enzyme activity, inhibitor; 2 µM).
The remaining signal of `O=C1NC(=O)c2cc(Nc3ccc(F)cc3)c(Nc3ccc(F)cc3)cc21` is reported as 103% (CDK1 with cyclin B; cell-free assay; 0.5 µM).
`Cc1cc(NC(=O)c2cccc3cc(-c4cccc5[nH]nc(N)c45)ccc23)ccc1F` gave an activity vs control of 95% (CDK1 with cyclin B; enzyme activity, inhibitor; 0.1 µM).
For `CC(C)(C)c1nc(-c2cccc(NS(=O)(=O)c3c(F)cccc3F)c2F)c(-c2ccnc(N)n2)s1`, the remaining activity was 84% (Cyclin-dependent kinase 1, with cyclin A2 (CDK1, Homo sapiens, UniProt P06493); enzyme activity, inhibitor, radiometric; 1 µM).
`O=C(Nc1cnn(-c2csc(C(=O)NC3COC3)c2)c1)Nc1c(F)cccc1Cl` has a remaining activity of 98.4% (Cyclin-dependent kinase 1, with cyclin E (CDK1, Homo sapiens, UniProt P06493); enzyme activity, inhibitor; 5 µM).
The remaining signal of `Cc1ccc(NC(=O)c2ccc(C)c(C(F)(F)F)c2)cc1C#Cc1nn(C2CCC(O)CC2)c2ncnc(N)c12` (centres unmarked) is reported as 104% (CDK1 with cyclin B; cell-free assay; 10 µM).
With `COc1cc2ncnc(Nc3ccc(Oc4ccccc4)c(C)c3C)c2cc1OC` the inhibition was 3% (CDK1 with cyclin B; enzyme activity, inhibitor; 1 µM).
For `Cc1ccc(C(=O)NCc2ccsc2)cc1C#Cc1cn(C(C)C)c2ncnc(N)c12`, the activity vs control was 100% (CDK1 with cyclin B; enzyme activity, inhibitor; 1 µM).
The remaining signal of `CC(C)n1cnc2c(Nc3cccc(Cl)c3)nc(NCCO)nc21` is reported as 78.5% (CDK1 with cyclin A; cell-free assay; 0.5 µM).
`Cc1sc(C(=O)NC2COC2)cc1-n1cc(NC(=O)Nc2c(F)cccc2Cl)cn1` has a remaining activity of 105% (CDK1 with cyclin A; enzyme activity, inhibitor; 10 µM).
The activity vs control of `CC(C)c1ccc(NC(=O)c2cccs2)c(-c2nc3ccccc3[nH]c2=O)c1` is reported as 107% (CDK1 with cyclin B; enzyme activity, inhibitor; 1 µM).
With `CNC(=O)c1cc(Oc2ccc(NC(=O)Nc3ccc(Cl)c(C(F)(F)F)c3)cc2)ccn1` the inhibition was 10% (CDK1 with cyclin B; enzyme activity, inhibitor; 10 µM).
`CCOc1cc(-c2nncn2C)ccc1Nc1ncc2cc(C)nc(NCC(C)(C)C)c2n1` gave an inhibition of 30% (CDK1 with cyclin B; enzyme activity, inhibitor, FRET; 1 µM).
With `Nc1nc(Nc2ccc(S(N)(=O)=O)cc2)nn1C(=O)c1c(F)cccc1F` the remaining signal was 10.3% (CDK1 with cyclin A; cell-free assay; 0.5 µM).
With `CCN(CC)CCNC(=O)c1c(C)[nH]c(/C=C2\C(=O)Nc3ccc(F)cc32)c1C` the inhibition was 10% (CDK1 with cyclin B; enzyme activity, inhibitor; 10 µM).
The remaining signal of `CC(C)[C@H](CO)Nc1nc(Nc2cccc(Cl)c2)c2ncn(C(C)C)c2n1` is reported as 34.9% (CDK1 with cyclin B; cell-free assay; 0.5 µM).
`O=C(Nc1cnn(-c2csc(C(=O)NC3COC3)c2)c1)Nc1ccccc1Cl` has a remaining activity of 92.6% (CDK1 with cyclin B; enzyme activity, inhibitor; 5 µM).
The remaining signal of `N#CCCc1ccc2c(c1)-c1[nH]c3ccc([N+](=O)[O-])cc3c1CC(=O)N2` is reported as 9.89% (CDK1 with cyclin B; cell-free assay; 0.5 µM).
The remaining activity of `CC(C)(O)[C@H]1CC[C@H](Nc2ccc3ncc(-c4cccc(C(F)(F)F)c4)n3n2)CC1` is reported as 95.4% (CDK1 with cyclin A; enzyme activity, inhibitor; 1 µM).
For `O=Nc1c(-c2c(O)[nH]c3ccccc23)[nH]c2ccccc12`, the remaining signal was 88.4% (CDK1 with cyclin A; cell-free assay; 0.5 µM).
For `Nc1nc(Nc2ccc(S(N)(=O)=O)cc2)sc1C(=O)c1ccccc1[N+](=O)[O-]`, the inhibition was 90 to 93% (CDK1; enzyme activity, inhibitor; 0.1 µM).
